The results in this text go back to article PMC9070076 (RSC Advances, 2019).

The nature of data set [1]: Multicomponent pharmacokinetics in rat plasma after single i.v. EBI. Type of data set: in vivo, Sprague-Dawley rats. The settings on record: Sprague-Dawley, iv, n = 6.
Data set [2] concerns isoprenaline-induced myocardial infarction (MI) in mice. Type of data set: in vivo, Kunming mice. The settings on record: 30 mg kg^-1 i.v. for 7 days, seventh day. The method, boiled down: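 Kunming mice (about 8 weeks, 20–30 g) were randomised into groups of n = 8 and given test compound i.v. for 7 days in 0.5% NaHCO₃:propylene glycol:saline (17:2:81). Isoprenaline chloride 5 mg kg⁻¹ i.p. was given days 4–5 to all groups except control. Lead II ECG ST elevation was recorded under pentobarbital. Day-7 orbital serum was taken for CK, and left-ventricle H&E sections were read at 200×. Single-tailed t test.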

Setting [3] is: 0.72 mL kg^-1, AUC0–t, Low dosage: 0.72 mL kg^-1 of 10 times concentrated EBI.
Where [4] appears, read: 0.72 mL kg^-1, Cl, Low dosage: 0.72 mL kg^-1 of 10 times concentrated EBI.
Setting [5] is: 0.72 mL kg^-1, MRT0–t, Low dosage: 0.72 mL kg^-1 of 10 times concentrated EBI.
Where [6] appears, read: 0.72 mL kg^-1, Vd, Low dosage: 0.72 mL kg^-1 of 10 times concentrated EBI.
Setting [7] is: 0.72 mL kg^-1, t 1/2, Low dosage: 0.72 mL kg^-1 of 10 times concentrated EBI.
The mark [8] stands for this setting: 3.6 mL kg^-1, AUC0–t, High dosage: 3.6 mL kg^-1 of 10 times concentrated EBI.
[9] abbreviates: 3.6 mL kg^-1, Cl, High dosage: 3.6 mL kg^-1 of 10 times concentrated EBI.
Where [10] appears, read: 3.6 mL kg^-1, MRT0–t, High dosage: 3.6 mL kg^-1 of 10 times concentrated EBI.
[11] abbreviates: 3.6 mL kg^-1, Vd, High dosage: 3.6 mL kg^-1 of 10 times concentrated EBI.
[12] abbreviates: 3.6 mL kg^-1, t 1/2, High dosage: 3.6 mL kg^-1 of 10 times concentrated EBI.

Regarding `O=C(O)[C@H]1O[C@@H](Oc2cc3oc(-c4ccc(O)cc4)cc(=O)c3c(O)c2O)[C@H](O)[C@@H](O)[C@@H]1O` [Scutellarin, scutellarin], the AUC(0-t) in data set [1] (setting [3]) came to 1510 ± 574 ng·h/mL; in data set [1] (setting [8]) it was 6860 ± 989 ng·h/mL. Moreover, the figures for the clearance in data set [1] (setting [4]) and in data set [1] (setting [9]) were 8.5 mL/min and 7.5 mL/min, respectively. Besides, the figures for the MRT last in data set [1] (setting [5]) and in data set [1] (setting [10]) were 23.4 ± 5.4 min and 27 ± 6 min, respectively. Besides, the results for the Vd in data set [1] (setting [6]) and in data set [1] (setting [11]) were 0.9 ± 0.54 L and 1.63 ± 0.65 L, respectively. The half-life was 74.4 ± 38.4 min in data set [1] (setting [7]) and 151 ± 57 min in data set [1] (setting [12]). In data set [2] (P < 0.05 vs. model group), the “ST segment elevation (ECG)” value is “seldom occurred”. Moreover, the “serum creatine kinase (CK) activity” value in data set [2] (P < 0.05 vs. model group) is given as “significantly decreased”. Further, in data set [2] (left ventricle sections), the “heart histopathology (H&E staining)” value is “mild edema, inflammatory infiltration and loss of striations in heart tissue”.
Turning to `O=C(O)/C=C/c1ccc(O)c(O)c1` [Caffeic acid, caffeic acid], the AUC(0-t) came to 75.2 ± 43.8 ng·h/mL in data set [1] (setting [3]) and 393 ± 145 ng·h/mL in data set [1] (setting [8]). Besides, the clearance is 8 mL/min in data set [1] (setting [4]) and 6.83 mL/min in data set [1] (setting [9]). Besides, the MRT last came to 8.4 ± 2.4 min in data set [1] (setting [5]) and 12 ± 4.2 min in data set [1] (setting [10]). The results for the Vd in data set [1] (setting [6]) and in data set [1] (setting [11]) were 0.16 ± 0.07 L and 0.13 ± 0.06 L, respectively. For the same compound, the half-life in data set [1] (setting [7]) was 13.8 ± 1.8 min; in data set [1] (setting [12]), 13.2 ± 4.2 min.

The term AUC(0-t) denotes the area under the concentration-time curve up to a stated or last time point. As a reminder, the clearance is the volume of plasma or blood freed of the substance per unit of time. As a reminder, the MRT last is a mean duration of stay, worked out from the concentration-time curve. Usually Vd stands for the apparent volume that relates the amount in the body to the concentration in plasma or blood. The half-life is how long it takes for the measured level to halve. Low readings indicate fast loss, high ones slow loss.
